Experimental data as given in ChEMBL document CHEMBL1125797, “Synthesis, characterization and myocardial uptake of cationic bis(arene)technetium(I) complexes” (J Med Chem, 1991).

What was measured:
[1] = system: Rattus norvegicus; assay: Biodistribution of compound in rat blood after 5 min of administration.; assay type: ADME, organism-based; conditions: in vivo
In short: (§1)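 Female Sprague-Dawley rats (150–200 g) received the complex in normal saline (~12.5 μCi/mL) through a lateral tail vein at ~25 μCi/kg. Rats were killed by cervical dislocation 5 min after injection. Tissues were washed with saline, blotted, weighed and γ-counted to give percent injected dose/g tissue.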

[2] = system: Rattus norvegicus; assay: Biodistribution of compound in rat heart after 5 min of administration.; assay type: ADME, organism-based; conditions: in vivo; in short: as §1
[3] = system: Rattus norvegicus; assay: Biodistribution of compound in rat kidney after 5 min of administration.; assay type: ADME, organism-based; conditions: in vivo; in short: as §1
[4] = system: Rattus norvegicus; assay: Biodistribution of compound in rat lung after 5 min of administration.; assay type: ADME, organism-based; conditions: in vivo; in short: as §1
[5] = Biodistribution of compound in rat muscle after 5 min of administration.; assay type: ADME, organism-based, Muscle tissue; conditions: in vivo; in short: as §1
[6] = system: Rattus norvegicus; assay: Biodistribution of compound in rat blood at 90 min after intravenous administration; assay type: ADME, organism-based; conditions: in vivo, 1.5 h
In short: (§2)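 Time course in Sprague-Dawley rats after lateral tail-vein injection of the 99mTc complex in normal saline (~12.5 μCi/mL) at ~25 μCi/kg. Tissues were sampled at the stated times, washed with saline, blotted, weighed and γ-counted to give percent injected dose per g. Values are averages of male and female rats.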

[7] = system: Rattus norvegicus; assay: Biodistribution of compound in rat urine at 1440 min after intravenous administration; assay type: ADME, organism-based; conditions: in vivo, 24 h
In short: (§3)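 Rats received the 99mTc complex in normal saline (~12.5 μCi/mL) by lateral tail vein injection at ~25 μCi/kg and were killed by cervical dislocation at the stated time. Tissues were washed with saline, blotted, weighed and γ-counted to give percent injected dose/g. Time-course values are averages of male and female rats.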

[8] = system: Rattus norvegicus; assay: Biodistribution of compound in rat urine at 360 min after intravenous administration; assay type: ADME, organism-based; conditions: in vivo, 6 h; in short: as §3
[9] = system: Rattus norvegicus; assay: Biodistribution of compound in rat blood at 1440 min after intravenous administration; assay type: ADME, organism-based; conditions: in vivo, 24 h; in short: as §2
[10] = system: Rattus norvegicus; assay: Biodistribution of compound in rat blood at 180 min after intravenous administration; assay type: ADME, organism-based; conditions: in vivo, 3 h; in short: as §2
[11] = system: Rattus norvegicus; assay: Biodistribution of compound in rat blood at 360 min after intravenous administration; assay type: ADME, organism-based; conditions: in vivo, 6 h; in short: as §2
[12] = system: Rattus norvegicus; assay: Biodistribution of compound in rat blood at 5 min after intravenous administration; assay type: ADME, organism-based; conditions: in vivo; in short: as §2
[13] = system: Rattus norvegicus; assay: Biodistribution of compound in rat gonads at 1440 min after intravenous administration; assay type: ADME, organism-based, Gonad; conditions: in vivo, 24 h; in short: as §2
[14] = system: Rattus norvegicus; assay: Biodistribution of compound in rat gonads at 180 min after intravenous administration; assay type: ADME, organism-based, Gonad; conditions: in vivo, 3 h; in short: as §2
[15] = system: Rattus norvegicus; assay: Biodistribution of compound in rat gonads at 360 min after intravenous administration; assay type: ADME, organism-based, Gonad; conditions: in vivo, 6 h; in short: as §2
[16] = system: Rattus norvegicus; assay: Biodistribution of compound in rat gonads at 45 min after intravenous administration; assay type: ADME, organism-based, Gonad; conditions: in vivo, 0.75 h; in short: as §2
[17] = system: Rattus norvegicus; assay: Biodistribution of compound in rat gonads at 5 min after intravenous administration; assay type: ADME, organism-based, Gonad; conditions: in vivo; in short: as §2
[18] = system: Rattus norvegicus; assay: Biodistribution of compound in rat gonads at 90 min after intravenous administration; assay type: ADME, organism-based, Gonad; conditions: in vivo, 1.5 h; in short: as §2
[19] = system: Rattus norvegicus; assay: Biodistribution of compound in rat heart at 1440 min after intravenous administration; assay type: ADME, organism-based; conditions: in vivo, 24 h; in short: as §2
[20] = system: Rattus norvegicus; assay: Biodistribution of compound in rat heart at 180 min after intravenous administration; assay type: ADME, organism-based; conditions: in vivo, 3 h; in short: as §2
[21] = system: Rattus norvegicus; assay: Biodistribution of compound in rat heart at 360 min after intravenous administration; assay type: ADME, organism-based; conditions: in vivo, 6 h; in short: as §2
[22] = system: Rattus norvegicus; assay: Biodistribution of compound in rat heart at 45 min after intravenous administration; assay type: ADME, organism-based; conditions: in vivo, 0.75 h; in short: as §2
[23] = system: Rattus norvegicus; assay: Biodistribution of compound in rat heart at 5 min after intravenous administration; assay type: ADME, organism-based; conditions: in vivo; in short: as §2
[24] = system: Rattus norvegicus; assay: Biodistribution of compound in rat heart at 90 min after intravenous administration; assay type: ADME, organism-based; conditions: in vivo, 1.5 h; in short: as §2
[25] = system: Rattus norvegicus; assay: Biodistribution of compound in rat kidney at 1440 min after intravenous administration; assay type: ADME, organism-based; conditions: in vivo, 24 h; in short: as §2
[26] = system: Rattus norvegicus; assay: Biodistribution of compound in rat kidney at 180 min after intravenous administration; assay type: ADME, organism-based; conditions: in vivo, 3 h; in short: as §2
[27] = system: Rattus norvegicus; assay: Biodistribution of compound in rat kidney at 360 min after intravenous administration; assay type: ADME, organism-based; conditions: in vivo, 6 h; in short: as §2
[28] = system: Rattus norvegicus; assay: Biodistribution of compound in rat kidney at 45 min after intravenous administration; assay type: ADME, organism-based; conditions: in vivo, 0.75 h; in short: as §2
[29] = system: Rattus norvegicus; assay: Biodistribution of compound in rat kidney at 5 min after intravenous administration; assay type: ADME, organism-based; conditions: in vivo; in short: as §2
[30] = system: Rattus norvegicus; assay: Biodistribution of compound in rat kidney at 90 min after intravenous administration; assay type: ADME, organism-based; conditions: in vivo, 1.5 h; in short: as §2
[31] = system: Rattus norvegicus; assay: Biodistribution of compound in rat liver at 1440 min after intravenous administration; assay type: ADME, organism-based; conditions: in vivo, 24 h; in short: as §2
[32] = system: Rattus norvegicus; assay: Biodistribution of compound in rat liver at 180 min after intravenous administration; assay type: ADME, organism-based; conditions: in vivo, 3 h; in short: as §2
[33] = system: Rattus norvegicus; assay: Biodistribution of compound in rat liver at 360 min after intravenous administration; assay type: ADME, organism-based; conditions: in vivo, 6 h; in short: as §3
[34] = system: Rattus norvegicus; assay: Biodistribution of compound in rat liver at 5 min after intravenous administration; assay type: ADME, organism-based; conditions: in vivo; in short: as §3
[35] = system: Rattus norvegicus; assay: Biodistribution of compound in rat liver at 90 min after intravenous administration; assay type: ADME, organism-based; conditions: in vivo, 1.5 h; in short: as §3

- Dose/g [1]: 0.1%
- Dose/g [2]: 3.4%
- Dose/g [3]: 6.7%
- Dose/g [4]: 1.3%
- Dose/g [5]: 0.61%
- Dose/ml [6]: 0.3 % dose
- Dose/ml [7]: 20 % dose
- Dose/ml [8]: 11 % dose
- Dose/ml [9]: 0.07 % dose
- Dose/ml [10]: 0.19 % dose
- Dose/ml [11]: 0.15 % dose
- Dose/ml [12]: 1.06 % dose
- Dose/g [13]: 0.019 % dose
- Dose/g [14]: 0.58 % dose
- Dose/g [15]: 0.039 % dose
- Dose/g [16]: 0.089 % dose
- Dose/g [17]: 0.099 % dose
- Dose/g [18]: 0.074 % dose
- Dose/g [19]: 1.27 % dose
- Dose/g [20]: 2.44 % dose
- Dose/g [21]: 2.81 % dose
- Dose/g [22]: 2.83 % dose
- Dose/g [23]: 2.51 % dose
- Dose/g [24]: 2.78 % dose
- Dose/g [25]: 0.2 % dose
- Dose/g [26]: 2 % dose
- Dose/g [27]: 1.5 % dose
- Dose/g [28]: 5.4 % dose
- Dose/g [29]: 7.1 % dose
- Dose/g [30]: 3.9 % dose/organ
- Dose/g [31]: 0.2 % dose/organ
- Dose/g [32]: 1 % dose/organ
- Dose/g [33]: 0.9 % dose/organ
- Dose/g [34]: 5.6 % dose/organ
- Dose/g [35]: 2.5 % dose/organ
Substance: Bis(1,2,3,5-tetramethylbenzene)technetium
